From ChEMBL document CHEMBL2086291, “Antitumor agent calixarene 0118 targets human galectin-1 as an allosteric inhibitor of carbohydrate binding” (J Med Chem, 2012)
The source made the active and inactive calls. The calls are words filed in the database; no cut-off is given here.

Tests used:
[1] = target: T1, Galectin-1 (Homo sapiens, UniProt P09382); experiment: Binding affinity to human [15N]-labelled Galectin-1 by heteronuclear NMR spectroscopy analysis
In short: (§1)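 Uniformly 15N-labeled recombinant human gal-1 was expressed in E. coli BL21(DE3) and dissolved at 1 mg/mL in 20 mM potassium phosphate, pH 7.0, 50 μM EDTA, 95% H2O/5% D2O. Compound was titrated and followed by 1H-15N HSQC, reading resonance broadening and intensity changes. Averaged intensity change was plotted against free ligand, with bound ligand estimated from total gal-1 monomer (60 μM).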

[2] = target: T1, Galectin-1; experiment: Inhibition of FITC-conjugated human Galectin-1binding to CD4+ cell surface glycans of gal1 -/- mouse at 20 uM after 30 mins by flow cytometry
In short: (§2)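 Splenocytes from gal-1−/− mice, with RBCs lysed in ACK for 5 min on ice. Cells stained with lineage antibodies for 40 min on ice, then given FITC-gal-1 (0.1 or 0.2 μM; FITC:protein labeling ratio 10:1) with or without compound for 30 min on ice. Binding read by multiparameter flow cytometry gated on CD4+, CD8+ and CD31+ cells.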

[3] = target: T1, Galectin-1; experiment: Inhibition of FITC-conjugated human Galectin-1binding to CD8+ cell surface glycans of gal1 -/- mouse at 20 uM after 30 mins by flow cytometry; in short: as §2
[4] = target: T1, Galectin-1; experiment: Inhibition of FITC-conjugated human Galectin-1binding to CD31+ endothelial cell surface glycans of gal1 -/- mouse at 20 uM after 30 mins by flow cytometry; in short: as §2
[5] = target: T1, Galectin-1; experiment: Inhibition of FITC-conjugated human Galectin-1binding to CD8+ cell surface glycans of gal1 -/- mouse at 100 uM after 30 mins by flow cytometry; in short: as §2
[6] = target: T1, Galectin-1; experiment: Inhibition of FITC-conjugated human Galectin-1binding to CD31+ endothelial cell surface glycans of gal1 -/- mouse after 30 mins by flow cytometry; in short: as §2
[7] = target: T1, Galectin-1; experiment: Inhibition of FITC-conjugated human Galectin-1binding to CD31+ endothelial cell surface glycans of gal1 -/- mouse at 100 uM after 30 mins by flow cytometry; in short: as §2
[8] = tested on: COLO 205; experiment: Cytotoxicity against human COLO205-S cells assessed as cell viability by MTT assay; format: functional, cell-based
In short: (§3)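 Cells grown as monolayers in RPMI with 10% FCS and 2 mM glutamine at 37 °C, 5% CO2, seeded at 2 × 10^3 cells/well. Then 72 h drug exposure and 48 h wash-out, followed by 0.4 mg/mL MTT for 4 h at 37 °C. Formazan dissolved in DMSO, absorbance read at 560 nm, and IC50 determined per cell line.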

[9] = target: T1, Galectin-1; experiment: Binding affinity to Galectin-1 in human Jurkat E6-1 cells surface glycans assessed as attenuation of agglutination at 20 uM by morphometric analysis; format: cell-based
In short: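 Jurkat E6.1 cells (2 × 10^6 per 200 μL RPMI 1640) agglutinated with 1 μM gal-1 and incubated at 22 °C in medium alone or with 20 μM compound. Agglutination imaged by inverted phase microscopy, then digitally quantified by pixel-based morphometric analysis.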

[10] = tested on: HT-29; experiment: Cytotoxicity against human HT-29 cells assessed as cell viability by MTT assay; format: functional, cell-based; in short: as §3
[11] = target: T1, Galectin-1; experiment: Inhibition of FITC-conjugated human Galectin-1binding to CD4+ cell surface glycans of gal1 -/- mouse after 30 mins by flow cytometry; in short: as §2
[12] = tested on: COLO 205; experiment: Cytotoxicity against human COLO205-R cells assessed as cell viability by MTT assay; format: functional, cell-based; in short: as §3
[13] = tested on: SQ20B; experiment: Cytotoxicity against human SQ20B cells assessed as cell viability by MTT assay; format: functional, cell-based; in short: as §3
[14] = tested on: HEp-2; experiment: Cytotoxicity against human Hep2 cells assessed as cell viability by MTT assay; format: functional, cell-based; in short: as §3
[15] = tested on: DU-145; experiment: Cytotoxicity against human DU145 cells assessed as cell viability by MTT assay; format: functional, cell-based; in short: as §3
[16] = target: T1, Galectin-1; experiment: Inhibition of FITC-conjugated human Galectin-1binding to CD8+ cell surface glycans of gal1 -/- mouse after 30 mins by flow cytometry; in short: as §2
[17] = tested on: SK-HEP1; experiment: Cytotoxicity against human SKHEP1 cells assessed as cell viability by MTT assay; format: functional, cell-based; in short: as §3
[18] = target: T1, Galectin-1; experiment: Inhibition of FITC-conjugated human Galectin-1binding to CD4+ cell surface glycans of gal1 -/- mouse at 100 uM after 30 mins by flow cytometry; in short: as §2
[19] = target: T1, Galectin-1; experiment: Binding affinity to human [15N]-labelled Galectin-1 at 60 uM by heteronuclear NMR spectroscopy analysis; in short: as §1
[20] = target: T1, Galectin-1; experiment: Inhibition of lactose binding to human [15N]-labelled Galectin-1 at molar ratio of 1:5 Gal1:compound by heteronuclear NMR spectroscopy analysis

T1 sequence (P09382 whole entry): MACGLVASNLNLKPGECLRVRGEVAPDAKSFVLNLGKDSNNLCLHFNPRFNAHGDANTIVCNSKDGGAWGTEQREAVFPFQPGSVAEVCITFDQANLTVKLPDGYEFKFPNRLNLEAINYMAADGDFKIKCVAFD

`CN(C)CCNC(=O)COc1c2cccc1Cc1cccc(c1OCC(=O)NCCN(C)C)Cc1cccc(c1OCC(=O)NCCN(C)C)Cc1cccc(c1OCC(=O)NCCN(C)C)C2` [OTX-008] was tested, and the Kd [1] was 30 µM, the inhibition [2] was 80% and the inhibition [3] was 80%. For the same molecule, the inhibition [4] was 50%, the inhibition [5] was 100% and the inhibition [6] was “Dose-dependent effect”. For the same molecule, the inhibition [7] was 70%, the Activity [8] was “Dose-dependent effect” and the Activity [9] was 80%. The Activity [10] was “Dose-dependent effect”, the inhibition [11] was “Dose-dependent effect” and the Activity [12] was “Dose-dependent effect”. The Activity [13] was “Dose-dependent effect”, the Activity [14] was “Dose-dependent effect” and the Activity [15] was “Dose-dependent effect”. For the same molecule, the inhibition [16] was “Dose-dependent effect”, the Activity [17] was “Dose-dependent effect” and the inhibition [18] was 100%. The Activity [19] was 50% and the inhibition [20] was “Active”.
